ChEMBL document CHEMBL3259688, “Synthesis and structure-activity relationship studies of conformationally flexible tetrahydroisoquinolinyl triazole carboxamide and triazole substituted benzamide analogues as σ2 receptor ligands” (J Med Chem, 2014)

What was measured:
[1] = molecular target: Sigma non-opioid intracellular receptor 1 (Cavia porcellus, UniProt Q60492); assay: Displacement of (+)-[3H]pentazocine from sigma-1 receptor in guinea pig brain membrane homogenate after 90 mins by liquid scintillation counting analysis; type: cell membranes
Sequence of Sigma non-opioid intracellular receptor 1 (Cavia porcellus, UniProt Q60492) (Q60492 whole entry): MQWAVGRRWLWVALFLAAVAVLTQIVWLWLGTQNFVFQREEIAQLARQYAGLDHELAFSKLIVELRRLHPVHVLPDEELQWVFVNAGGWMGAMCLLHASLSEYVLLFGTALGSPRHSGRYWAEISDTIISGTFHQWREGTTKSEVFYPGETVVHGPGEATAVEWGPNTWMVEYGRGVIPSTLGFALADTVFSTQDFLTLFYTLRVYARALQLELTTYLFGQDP
Outline: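 Nonspecific binding with cold haloperidol. Compounds from DMSO or ethanol, diluted in 50 mM Tris-HCl, 150 mM NaCl, 100 mM EDTA, pH 7.4. Stopped with ice-cold 10 mM Tris-HCl/150 mM NaCl pH 7.4, filtered on fiberglass, washed, scintillation counted.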

[2] = Displacement of [3H]DTG from sigma-2 receptor in rat liver membrane homogenate after 2 hrs by liquid scintillation counting analysis in presence of pentazocine; type: cell membranes
[3] = Selectivity ratio of Ki for sigma-1 receptor in guinea pig brain membrane homogenate to Ki for sigma-2 receptor in rat liver membrane homogenate; type: cell membranes
[4] = Lipophilicity, log P of the compound; type: physicochemical; details: octanol/water
[5] = Displacement of [3H]DTG from sigma-2 receptor in human MCF7 cell membranes after 120 mins
[6] = Binding affinity to sigma-2 receptor (unknown origin); parameters: species or system Homo sapiens
[7] = Antagonist activity at sigma-2 receptor in mouse EMT6 cells assessed as inhibition of cell proliferation after 24 hrs by MTS assay; type: cell-based; details: EMT6, 24 h
Outline: (§1)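 EMT-6 mouse breast cancer cells grown in DMEM with 10% FBS and penicillin/streptomycin at 37 °C, 5% CO2. Seeded at 5 × 10^3 cells/well 24 h before dosing; serial dilutions from DMSO stocks, final DMSO ≤1.0%. Exposure 24 or 48 h, then MTS reagent 1–2 h at 37 °C, absorbance 490 nm vs untreated cells. EC50 from dose–response curves; triplicate wells, mean ± SEM of three independent experiments.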

[8] = Antagonist activity at sigma-2 receptor in mouse EMT6 cells assessed as inhibition of cell proliferation after 48 hrs by MTS assay; type: cell-based; details: EMT6, 48 h; outline: as §1
[9] = molecular target: Sigma non-opioid intracellular receptor 1 (Homo sapiens, UniProt Q99720); assay: Binding affinity to sigma-1 receptor (unknown origin)
Sequence of Sigma non-opioid intracellular receptor 1 (Homo sapiens, UniProt Q99720) (Q99720 whole entry): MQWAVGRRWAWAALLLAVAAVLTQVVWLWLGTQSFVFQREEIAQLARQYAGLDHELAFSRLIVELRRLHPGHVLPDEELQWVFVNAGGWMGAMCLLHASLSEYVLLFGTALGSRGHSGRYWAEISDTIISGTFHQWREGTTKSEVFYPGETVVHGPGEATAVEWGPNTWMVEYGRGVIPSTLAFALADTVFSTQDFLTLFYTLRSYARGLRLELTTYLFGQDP

Homo sapiens = species on record: Homo sapiens; assay: Selectivity ratio of Ki for sigma-1 receptor (unknown origin) to Ki for sigma-2 receptor (unknown origin)
[10] = molecular target: Sigma non-opioid intracellular receptor 1 (Mus musculus, UniProt O55242); assay: Displacement of 5-bromo-N-(4-(3,4-dihydro-6,7-dimethoxyisoquinolin-2(1H)-yl)butyl)-2,3-dimethoxybenzamide from sigma-1 receptor in mouse EMT6 cell membranes after 60 mins by Scatchard plot analysis
Sequence of Sigma non-opioid intracellular receptor 1 (Mus musculus, UniProt O55242) (O55242 whole entry): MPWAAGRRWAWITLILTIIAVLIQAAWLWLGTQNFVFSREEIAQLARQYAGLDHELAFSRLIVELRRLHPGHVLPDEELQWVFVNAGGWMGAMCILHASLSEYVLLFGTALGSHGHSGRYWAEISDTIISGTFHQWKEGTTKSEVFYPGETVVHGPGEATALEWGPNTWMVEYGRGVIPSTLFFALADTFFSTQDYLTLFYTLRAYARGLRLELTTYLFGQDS

[11] = Displacement of 5-bromo-N-(4-(3,4-dihydro-6,7-dimethoxyisoquinolin-2(1H)-yl)butyl)-2,3-dimethoxybenzamide from sigma-2 receptor in mouse EMT6 cell membranes after 60 mins by Scatchard plot analysis
EMT6 = assay: Selectivity ratio of Ki for sigma-1 receptor in mouse EMT6 cell membranes to Ki for sigma-2 receptor in mouse EMT6 cell membranes; type: cell-based

SMILES | Ki [1] [µM] | Ki [2] [nM] | Ratio Ki [3] | further results
COc1cc2c(cc1OC)CN(CCCCNC(=O)c1cc(-n3cc(CN(C)C)nn3)ccc1OCCF)CC2 | 21.9 | 94 | 232 | 
COc1cc2c(cc1OC)CN(CCCCNC(=O)c1ccc(-c3cn(CCOCCOCCF)nn3)cc1)CC2 | 16 | 212 | 75 | 
COc1cc2c(cc1OC)CN(CCCCNC(=O)c1cc(-n3cc(CN(C)C)nn3)ccc1OC)CC2 | 22.4 | 56.8 | 395 | 
COc1ccc(Cn2cc(C(=O)NCCN3CCc4cc(OC)c(OC)cc4C3)nn2)cc1 | 84.5 | 93.2 | 906 | 
COc1cc2c(cc1OC)CN(CCCCNC(=O)c1cn(-c3ccc(OCCF)cc3)nn1)CC2 | 46.3 | 21.9 | 2120 | 
COc1cc2c(cc1OC)CN(CCCCNC(=O)c1cn(-c3ccccc3OC)nn1)CC2 | 13.1 | 1.5 | 8740 | 
COc1cccc(Cn2cc(-c3cccc(C(=O)NCCCCN4CCc5cc(OC)c(OC)cc5C4)c3)nn2)c1 | 1.75 | 66 | 26 | 
C#CCOc1ccc(C#N)cc1C(=O)NCCCCN1CCc2cc(OC)c(OC)cc2C1 | 3.68 | 12.2 | 301 | 
COc1cc2c(cc1OC)CN(CCCCNC(=O)c1cn(-c3ccccc3OCCF)nn1)CC2 | 17.1 | 24 | 713 | 
COc1cc2c(cc1OC)CN(CCCCNC(=O)c1cn(Cc3ccccc3)nn1)CC2 | 4.48 | 12.4 | 361 | 
COc1cc2c(cc1OC)CN(CCCCNC(=O)c1c[nH]nn1)CC2 | 11 | 1020 | 10.7 | 
COc1cccc(Cn2cc(-c3ccc(C(=O)NCCCCN4CCc5cc(OC)c(OC)cc5C4)cc3)nn2)c1 | 11.5 | 66.2 | 174 | 
COc1cc2c(cc1OC)CN(CCCCNC(=O)c1cc(-n3cc(COCCOCCF)nn3)ccc1OC)CC2 | 11.5 | 66 | 174 | 
COc1cccc(-n2cc(C(=O)NCCN3CCc4cc(OC)c(OC)cc4C3)nn2)c1 | 76.7 | 180 | 426 | 
COc1cccc(-n2cc(C(=O)NCCCCN3CCc4cc(OC)c(OC)cc4C3)nn2)c1 | 20.2 | 3 | 6730 | 
COc1ccccc1Cn1cc(C(=O)NCCN2CCc3cc(OC)c(OC)cc3C2)nn1 | 18.6 | 156 | 118 | 
COc1cc2c(cc1OC)CN(CCCCNC(=O)c1ccc(-c3cn(CCF)nn3)cc1)CC2 | 71.9 | 139 | 517 | 
COc1ccc(Cn2cc(C(=O)NCCCCN3CCc4cc(OC)c(OC)cc4C3)nn2)cc1 | 3.35 | 5 | 669 | 
COc1ccc(Cn2cc(-c3ccc(C(=O)NCCCCN4CCc5cc(OC)c(OC)cc5C4)cc3)nn2)cc1 | 12.6 | 31.4 | 406 | 
COc1cc2c(cc1OC)CN(CCCCNC(=O)c1cn(Cc3cccc(O)c3)nn1)CC2 | 8.08 | 22.5 | 359 | 
COc1cccc2c1CCCC2CCCN1CCN(C2CCCCC2)CC1 (configuration not stated) |  |  |  | logP [4]: 5; Ki [5]: 0.28 nM

SMILES | Ki [1] [µM] | Ki [2] [nM] | Ratio Ki [3] | further results
COc1cc2c(cc1OC)CN(CCNC(=O)c1cn(-c3ccccc3OC)nn1)CC2 | 15.5 | 150 | 103 | 
Fc1ccc(-n2cc(CCCCN3CCC4(CC3)OCc3ccccc34)c3ccccc32)cc1 [SIRAMESINE] |  |  |  | Ki [6]: 0.12 nM; logP [4]: 6.07; EC50 [7]: 14.9 µM; EC50 [8]: 5.3 µM
COc1ccc(-n2cc(C(=O)NCCCCN3CCc4cc(OC)c(OC)cc4C3)nn2)cc1 | 39.2 | 5.5 | 7120 | EC50 [7]: > 200 µM; EC50 [8]: > 200 µM
COc1cc2c(cc1OC)CN(CCCCNC(=O)c1cn(Cc3ccc(O)cc3)nn1)CC2 | 63.5 | 11.6 | 5480 | 
CN1CC[C@]2(c3cccc(O)c3)CC/C(=C/c3ccccc3)[C@@H]1C2 |  |  |  | Ki [9]: 3.06 µM; Ki [6]: 16.5 nM; Ratio Ki (Homo sapiens): 185; logP [4]: 3.22
COc1cccc(Cn2cc(C(=O)NCCCCN3CCc4cc(OC)c(OC)cc4C3)nn2)c1 | 12.7 | 10.7 | 1180 | 
COc1ccccc1Cn1cc(C(=O)NCCCCN2CCc3cc(OC)c(OC)cc3C2)nn1 | 20.6 | 9.7 | 2120 | 
COc1cc2c(cc1OC)CN(CCCCNC(=O)c1cc(I)ccc1OCCF)CC2 |  |  |  | logP [4]: 4.61; Ki [10]: 1300 nM; Ki [11]: 1.06 nM
COc1cc2c(cc1OC)CN(CCCCNC(=O)c1cc(C)ccc1OC)CC2 |  |  |  | logP [4]: 3.55; Ki [10]: 3080 nM
COc1cc2c(cc1OC)CN(CCCCNC(=O)c1cc(-n3cc(-c4cncn4C)nn3)ccc1OC)CC2 | 6.36 | 20.7 | 307 | 
COc1cccc(Cn2cc(C(=O)NCCN3CCc4cc(OC)c(OC)cc4C3)nn2)c1 | 80.1 | 214 | 373 | 
CN1CC[C@]2(c3cccc(O)c3)CC/C(=C/c3ccc(Cl)c(Cl)c3)[C@@H]1C2 |  |  |  | Ki [9]: 7.46 µM; Ki [6]: 13.4 nM; Ratio Ki (Homo sapiens): 557; logP [4]: 4.34
COc1cc2c(cc1OC)CN(CCCCNC(=O)c1cn(Cc3ccc(OCCF)cc3)nn1)CC2 | 21.5 | 48.2 | 447 | 
COc1ccccc1Cn1cc(-c2ccc(C(=O)NCCCCN3CCc4cc(OC)c(OC)cc4C3)cc2)nn1 | 8.58 | 55 | 156 | 
COc1cc2c(cc1OC)CN(CCCCNC(=O)c1cn(Cc3cccc(OCCF)c3)nn1)CC2 | 46.3 | 62.1 | 744 | 
COc1cc2c(cc1OC)CN(CCCCNC(=O)c1cn(-c3cccc(OCCF)c3)nn1)CC2 | 17.9 | 25.1 | 715 | 
COc1ccc(-n2cc(C(=O)NCCN3CCc4cc(OC)c(OC)cc4C3)nn2)cc1 | > 100 | 410 | > 243 | 
COc1cc2c(cc1OC)CN(CCCCNC(=O)c1cc(C#N)ccc1OCc1cn(CCF)nn1)CC2 | 14.1 | 31.9 | 442 | 
COc1cc2c(cc1OC)CN(CCCCNC(=O)c1cc(C)ccc1OCCF)CC2 |  |  |  | logP [4]: 3.74; Ki [10]: 330 nM; Ki [11]: 6.59 nM; Ratio Ki (EMT6): 48
COc1cc2c(cc1OC)CN(CCCCNC(=O)c1ccc(-c3cn(CCOCCF)nn3)cc1)CC2 | 14.7 | 137 | 107 | 
